Reference: article PMC5060091 (ChemMedChem, 2016)
In brackets after ≈: the same amount, converted by molar mass. Read-outs that look alike come from different tables or passages of the source.

Tests used:
[1] = tested on: Candida and Aspergillus strains; experiment: MIC against whole panel of fungal strains; format: cell-based; conditions: read-out: MIC values against the panel of fungal strains
Outline: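 Whole-cell broth dilution MIC across Candida strains A–J and three Aspergillus strains: A. flavus ATCC MYA-3631, A. nidulans ATCC 38163 and A. terreus ATCC MYA-3633. Aspergillus was tested as freshly harvested spores. DMSO was below 1% in the assay. Values are given in µg/mL (and µM), with a polyene and four azoles as reference agents.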

[2] = tested on: C. albicans ATCC 90819(R); experiment: MIC, broth dilution, strain D; format: cell-based, Candida albicans; conditions: Candida albicans
Outline: (§1)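 Broth dilution MIC assay on the Candida panel: C. albicans strains A–G, C. glabrata (H), C. krusei (I) and C. parapsilosis (J). Test compounds were delivered in DMSO, with DMSO kept below 1% in the assay. The MIC is reported in µg/mL, with µM in parentheses. Reference antifungals (a polyene and four azoles) were run alongside.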

[3] = tested on: C. albicans ATCC MYA-1237(R); experiment: MIC, broth dilution, strain F; format: cell-based, Candida albicans; conditions: Candida albicans
Outline: as §1

[4] = tested on: C. albicans ATCC 64124 (strain B); experiment: Time-kill assay; format: cell-based, Candida albicans
[5] = tested on: C. albicans ATCC MYA-1003(R); experiment: MIC, broth dilution, strain G; format: cell-based, Candida albicans; conditions: Candida albicans
Outline: as §1

[6] = tested on: Candida albicans ATCC 10231; experiment: MIC, broth dilution, strain A; format: cell-based; conditions: Candida albicans
Outline: as §1

[7] = tested on: C. albicans ATCC MYA-2310(S); experiment: MIC, broth dilution, strain E; format: cell-based, Candida albicans; conditions: Candida albicans
Outline: as §1

[8] = tested on: Aspergillus terreus ATCC MYA-3633; experiment: MIC, broth dilution, strain M; format: cell-based; conditions: Aspergillus terreus
[9] = tested on: C. albicans ATCC MYA-2876(S); experiment: MIC, broth dilution, strain C; format: cell-based, Candida albicans; conditions: Candida albicans
Outline: as §1

C. albicans ATCC 64124 [10] = experiment: MIC, broth dilution, strain B; format: cell-based, Candida albicans; conditions: Candida albicans
Outline: as §1

[11] = tested on: C. albicans ATCC MYA-2310(S); conditions: strain E; azoles; previously reported; cited from earlier work
[12] = tested on: C. albicans ATCC MYA-2876(S); conditions: strain C; azoles; previously reported; cited from earlier work
C. albicans ATCC 64124 [13] = conditions: strain B; azoles; previously reported; cited from earlier work
[14] = tested on: C. albicans ATCC 90819(R); conditions: strain D; azoles; previously reported; cited from earlier work
[15] = tested on: C. albicans ATCC 10231 (strain A); experiment: ROS induction assay; format: cell-based, Candida albicans; conditions: 1× and 2× MIC, 1-h treatment; H2O2 1 mM
Outline: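 C. albicans ATCC 10231 cells were incubated 1 h at 37 °C with test compound at 1× or 2× MIC, with no drug (negative control), or with 1 mM H₂O₂ (positive control). DCFH-DA (40 µg/mL) was then added. ROS were detected and imaged by fluorescence microscopy.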

[16] = read-out: MIC (MIC-0) in µM (parentheses)

Which results are given for `C[C@@H]1[C@H](O)[C@@H](C)/C=C/C=C/C=C/C=C/C=C/C=C/C=C/[C@H](O[C@@H]2O[C@H](C)[C@@H](O)[C@H](N)[C@@H]2O)C[C@@H]2O[C@](O)(C[C@@H](O)C[C@@H](O)[C@H](O)CC[C@@H](O)C[C@@H](O)CC(=O)O[C@H]1C)C[C@H](O)[C@H]2C(=O)O` [AmB, amphotericin B]?
MIC [1]: 0.98 to 15.6 µg/mL (≈ 1.06 to […] µM); MIC ([2]; ATCC90819, read-out: MIC (MIC-0)): 0.98 µg/mL; MIC ([2]; ATCC90819, read-out: MIC (MIC-0) in µM (parentheses)): 1.06 µM; MIC ([3]; read-out: MIC (MIC-0)): 3.9 µg/mL; MIC [3, 16]: 4.22 µM; time from which completely fungicidal ([4]; 2× MIC): 6 h; time-kill effect ([4]; 2× MIC (1 25, 2a 25, 3a 0.78, AmB 7.8 µg/mL)): completely fungicidal; MIC ([5]; read-out: MIC (MIC-0)): 3.9 µg/mL; MIC [5, 16]: 4.22 µM; MIC ([6]; ATCC10231, read-out: MIC (MIC-0)): 3.9 µg/mL; MIC ([6]; ATCC10231, read-out: MIC (MIC-0) in µM (parentheses)): 4.22 µM; MIC ([7]; read-out: MIC (MIC-0)): 1.95 µg/mL; MIC [7, 16]: 2.11 µM; MIC ([8]; read-out: MIC (MIC-0)): 3.9 µg/mL; MIC [8, 16]: 4.22 µM; MIC ([9]; read-out: MIC (MIC-0)): 1.95 µg/mL; MIC [9, 16]: 2.11 µM; MIC (C. albicans ATCC 64124 [10]; ATCC64124, read-out: MIC (MIC-0)): 3.9 µg/mL; MIC (C. albicans ATCC 64124 [10]; ATCC64124, read-out: MIC (MIC-0) in µM (parentheses)): 4.22 µM

With `OC(Cn1cncn1)(Cn1cncn1)c1ccc(F)cc1F` [FLC, fluconazole] as the molecule, how does the “MIC (MIC-2)” value [11] read?
Its value is greater than 125 µg/mL.

And the “MIC (MIC-2) in µM (parentheses)” value [11]?
The value was greater than 408 µM.

And the “MIC (MIC-2)” value [12]?
Its value is 15.6 µg/mL (≈ 50.9 µM).

And the “MIC (MIC-2) in µM (parentheses)” value [12]?
The value was 51.0 µM (≈ 15.6 µg/mL).

And the “MIC (MIC-2)” value (C. albicans ATCC 64124 [13])?
The value was greater than 125 µg/mL.

What about the “MIC (MIC-2) in µM (parentheses)” value (C. albicans ATCC 64124 [13]) of the same molecule?
The value was greater than 408 µM.

What about the “MIC (MIC-2)” value [14] of the same molecule?
Its value is greater than 125 µg/mL.

What about the “MIC (MIC-2) in µM (parentheses)” value [14] of the same molecule?
Its value is greater than 408 µM.

With `OO` [H2O2] as the molecule, how does the “ROS induction (DCFH-DA fluorescence)” value [15] read?
Its value is “highly fluorescent”.
